# From article PMC10345485 (Saudi Pharmaceutical Journal : SPJ, 2023)
# Where “and” joins values, the source holds several entries; their conditions need not be identical. Equal entries are not always repeated.
# Molecular target: urease (Canavalia ensiformis, UniProt P07374)
# Assay: Urease inhibition assay
# Type: biochemical
# Details: IC50 (µM) ± SEM, in-vitro urease inhibition
# Procedure, shortened: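 Test compound and enzyme preincubated in pH 6.8 phosphate buffer for 10 min at 37 °C. Phenol and alkali reagents then added. Absorbance read at 625 nm. Percent inhibition calculated as (control absorbance − sample absorbance)/control absorbance × 100. Run in triplicate, with a standard urease inhibitor as positive control. Values given ± SEM.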
# Sequence of urease (P07374 whole entry, looked up): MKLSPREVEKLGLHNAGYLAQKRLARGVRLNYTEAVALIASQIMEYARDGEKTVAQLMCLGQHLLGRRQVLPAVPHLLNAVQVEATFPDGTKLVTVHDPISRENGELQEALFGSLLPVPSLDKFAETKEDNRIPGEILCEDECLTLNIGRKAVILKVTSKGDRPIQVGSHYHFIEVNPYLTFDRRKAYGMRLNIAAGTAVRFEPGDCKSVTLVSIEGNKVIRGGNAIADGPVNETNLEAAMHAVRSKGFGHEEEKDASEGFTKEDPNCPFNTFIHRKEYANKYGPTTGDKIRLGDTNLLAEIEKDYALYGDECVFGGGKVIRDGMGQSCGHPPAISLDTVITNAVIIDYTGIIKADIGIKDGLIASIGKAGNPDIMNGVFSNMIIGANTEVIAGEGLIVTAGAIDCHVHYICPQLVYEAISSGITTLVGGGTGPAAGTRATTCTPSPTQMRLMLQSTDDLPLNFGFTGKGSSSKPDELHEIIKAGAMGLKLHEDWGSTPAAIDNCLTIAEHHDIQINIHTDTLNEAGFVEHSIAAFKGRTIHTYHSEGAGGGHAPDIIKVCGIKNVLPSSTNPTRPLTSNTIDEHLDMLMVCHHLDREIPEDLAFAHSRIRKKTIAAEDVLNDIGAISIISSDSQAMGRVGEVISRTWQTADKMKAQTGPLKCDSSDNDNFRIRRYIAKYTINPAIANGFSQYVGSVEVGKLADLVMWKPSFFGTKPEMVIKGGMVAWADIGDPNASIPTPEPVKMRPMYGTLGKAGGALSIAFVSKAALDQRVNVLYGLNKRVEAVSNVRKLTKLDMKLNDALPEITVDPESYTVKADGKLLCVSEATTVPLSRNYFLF
row,Compound,IC50
1,"Clc1ccc(C=NN=C(Cc2ccccc2)c2ccccc2)cc1 [Compound 6, 1-(4-chlorobenzylidene)-2-(1,2-diphenylethylidene)hydrazine]",28.11 ± 0.22 µM
2,"Clc1ccc(C=NN=C(Cc2ccccc2)c2ccccc2)c(Cl)c1 [Compound 3, 1-(2,4-dichlorobenzylidene)-2-(1,2-diphenylethylidene)hydrazine]",22.2 ± 0.42 µM
3,"O=[N+]([O-])c1ccc(O)c(C=NN=C(Cc2ccccc2)c2ccccc2)c1 [Compound 5, 1-(1,2-diphenylethylidene)-2-(2-hydroxy-5-nitrobenzylidene)hydrazine]",34.3 ± 0.65 µM
4,"CSc1ccc(C=NN=C(Cc2ccccc2)c2ccccc2)cc1 [Compound 7, 1-(1,2-diphenylethylidene)-2-(4-(methylthio)benzylidene)hydrazine]",45.9 µM and 48.3 µM
5,"Cc1ccc(C=NN=C(Cc2ccccc2)c2ccccc2)cc1 [Compound 8, 1-(1,2-diphenylethylidene)-2-(4-methylbenzylidene)hydrazine]",47.9 µM and 45.9 µM
6,"O=[N+]([O-])c1ccc(C=NN=C(Cc2ccccc2)c2ccccc2)cc1 [Compound 4, 1-(1,2-diphenylethylidene)-2-(4-nitrobenzylidene)hydrazine]",26.11 ± 0.22 µM
7,"Oc1ccc(C=NN=C(Cc2ccccc2)c2ccccc2)cc1 [Compound 9, 1-(1,2-diphenylethylidene)-2-(4-hydroxybenzylidene)hydrazine]",48.3 µM and 47.9 µM
